ChEMBL document CHEMBL4402547, “Synthesis and Pharmacological Characterization of Conformationally Restricted Retigabine Analogues as Novel Neuronal Kv7 Channel Activators” (J Med Chem, 2020)
Calls of active or inactive are those of the source. No cut-off for these calls is given here.

Legend:
[1] = molecular target: T1, Potassium voltage-gated channel subfamily KQT member 2 (Homo sapiens, UniProt O43526); experiment: Activation of human Kv7.2 expressed in CHO cells assessed as increase in current amplitude at 10 uM measured at holding potential of -40 mV by whole cell patch clamp electrophysiology assay relative to control; type: cell-based
T1 sequence (O43526 whole entry, the tested form may be a part): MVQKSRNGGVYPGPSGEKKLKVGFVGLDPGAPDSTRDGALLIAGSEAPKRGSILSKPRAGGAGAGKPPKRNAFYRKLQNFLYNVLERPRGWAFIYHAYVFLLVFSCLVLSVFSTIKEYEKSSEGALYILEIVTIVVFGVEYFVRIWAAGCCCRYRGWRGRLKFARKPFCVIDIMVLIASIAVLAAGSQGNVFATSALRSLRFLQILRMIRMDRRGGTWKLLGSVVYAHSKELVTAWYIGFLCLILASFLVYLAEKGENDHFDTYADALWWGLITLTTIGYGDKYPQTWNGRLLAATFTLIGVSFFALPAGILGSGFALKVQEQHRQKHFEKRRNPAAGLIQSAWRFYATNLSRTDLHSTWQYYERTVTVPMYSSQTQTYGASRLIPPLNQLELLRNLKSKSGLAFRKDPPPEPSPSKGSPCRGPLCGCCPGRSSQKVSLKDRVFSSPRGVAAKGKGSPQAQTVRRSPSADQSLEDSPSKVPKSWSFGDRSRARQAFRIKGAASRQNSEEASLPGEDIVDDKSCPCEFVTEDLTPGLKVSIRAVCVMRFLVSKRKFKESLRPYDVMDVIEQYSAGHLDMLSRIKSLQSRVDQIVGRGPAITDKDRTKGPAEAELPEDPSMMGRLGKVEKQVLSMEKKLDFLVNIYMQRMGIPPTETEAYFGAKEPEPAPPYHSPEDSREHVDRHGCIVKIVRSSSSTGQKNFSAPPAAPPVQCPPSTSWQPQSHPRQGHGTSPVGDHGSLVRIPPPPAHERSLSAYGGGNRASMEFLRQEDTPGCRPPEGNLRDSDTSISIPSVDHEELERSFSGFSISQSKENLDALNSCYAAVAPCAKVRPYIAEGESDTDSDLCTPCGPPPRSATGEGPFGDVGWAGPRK
Summary of the method: (§1)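 CHO cells transiently co-transfected (Lipofectamine 2000, 4 μg total cDNA, EGFP marker) with human channel cDNA in pcDNA3.1, recorded 24 h later. Whole-cell patch clamp at 20–22°C, 3–5 MΩ pipettes, perfused extracellular solution pH 7.4. Held at −80 mV; 3-s ramps −80 to +20 mV ± 10 μM drug. Current at −40 mV with vs without drug expressed as ratio; ≥3 cells from ≥2 transfections, mean ± SEM.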

[2] = molecular target: T1, Potassium voltage-gated channel subfamily KQT member 2; experiment: Activation of human Kv7.2 expressed in CHO cells assessed as increase in current amplitude at 10 uM measured at holding potential of 0 mV by whole cell patch clamp electrophysiology assay relative to control; type: cell-based
Summary of the method: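 Transiently transfected CHO cells expressing human Kv7.2, whole-cell patch clamp at 20–22°C in HEPES-buffered saline pH 7.4. Cells held at −80 mV and ramped −80 to +20 mV over 3 s, before and during 10 μM drug. Ramp current at 0 mV taken as drug/control ratio; mean ± SEM of ≥3 cells, ≥2 transfections.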

[3] = test system: Potassium voltage-gated channel subfamily KQT member 2 (Homo sapiens), O43526 [F168L]; experiment: Activation of ICA-insensitive human Kv7.2 F168L mutant expressed in CHO cells assessed as increase in channel current amplitude at 10 uM measured at holding potential of -40 mV by whole cell patch clamp electrophysiology assay; type: cell-based; summary of the method: as §1
Sequence of Potassium voltage-gated channel subfamily KQT member 2 (Homo sapiens), O43526 [F168L] (O43526 whole entry F168L): as the sequence (O43526 whole entry, the tested form may be a part) above, with F168L counted along it

[4] = test system: Potassium voltage-gated channel subfamily KQT member 2 (Homo sapiens), O43526 [W236L]; experiment: Activation of human Kv7.2 W236L mutant expressed in CHO cells assessed as channel current amplitude at 10 uM measured at holding potential of -40 mV by whole cell patch clamp electrophysiology assay; type: cell-based; summary of the method: as §1
Sequence of Potassium voltage-gated channel subfamily KQT member 2 (Homo sapiens), O43526 [W236L] (O43526 whole entry W236L): as the sequence (O43526 whole entry, the tested form may be a part) above, with W236L counted along it

[5] = Photostability of compound in pH 7.4 buffer assessed as compound degradation at 100 ug/ml incubated for 6 hrs under natural solar light-irradiation by HPLC analysis relative to control
Summary of the method: (§2)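 DMSO solutions diluted in pH 7.4 buffer, held in 1 cm quartz cells and exposed to natural daylight. Light-shielded controls kept at 37°C in foil. Aliquots drawn at set intervals and parent compound loss measured by UHPLC: C18 column, 0.1% TFA water/acetonitrile gradient, 45°C, detection at 254 nm.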

[6] = Photostability of compound in pH 7.4 buffer assessed as compound degradation at 100 ug/ml incubated for 2 hrs under natural solar light-irradiation by HPLC analysis relative to control; summary of the method: as §2
[7] = Photostability of compound in pH 7.4 buffer assessed as compound degradation at 100 ug/ml incubated for 4 hrs under natural solar light-irradiation by HPLC analysis relative to control; summary of the method: as §2

SMILES	Activity [1]	Activity [2]	also measured
O=C(Nc1ccc2c(c1)CCN2Cc1ccc(F)cc1)C1CCCCC1	inactive	inactive	
O=S(=O)(CCC1CCCCC1)Nc1ccc2c(ccn2Cc2ccc(F)cc2)c1	inactive	inactive	
CCCCS(=O)(=O)Nc1ccc2c(c1)CCN2Cc1ccc(F)cc1	inactive	inactive	
O=S(=O)(Nc1ccc2c(ccn2Cc2ccc(C(F)(F)F)cc2)c1)C1CCCCC1	inactive	inactive	
CCCCCCCCCCCCCCCC(=O)Nc1ccc2c(ccn2Cc2ccc(C(F)(F)F)cc2)c1	inactive	inactive	
O=C(Nc1ccc(Cl)nc1)c1ccc(F)c(F)c1	Active	Active	Activity [3]: inactive; Activity [4]: Active
O=C(Nc1ccc2c(c1)CCN2Cc1ccc(F)cc1)NC1CCCCC1	inactive	inactive	
CCCCNCC(=O)Nc1ccc2c(ccn2Cc2ccc(C(F)(F)F)cc2)c1	inactive	inactive	
CC(C)[C@H]1CC[C@H](C)C[C@@H]1OC(=O)Nc1ccc2c(c1)CCN2Cc1ccc(F)cc1	inactive	inactive	
O=S(=O)(Nc1ccc2c(c1)CCN2Cc1ccc(F)cc1)N1CCCCCC1	inactive	inactive	
CCOC(=O)Nc1ccc2c(c1)CCN2Cc1ccc(F)cc1	inactive	inactive	
CCCCN(C)CC(=O)Nc1ccc2c(ccn2Cc2ccc(C(F)(F)F)cc2)c1	inactive	inactive	
CC1(C)[C@H]2CC[C@]1(CS(=O)(=O)Nc1ccc3c(c1)CCN3Cc1ccc(F)cc1)C(=O)C2	inactive	inactive	
O=S(=O)(Nc1ccc2c(c1)CCN2Cc1ccc(F)c(F)c1)C1CCCCC1	inactive	inactive	
CCCCCCC(=O)Nc1ccc2c(c1)CCCC2Cc1ccc(C(F)(F)F)cc1 (racemic)	inactive	inactive	
CC(=O)Nc1ccc2c(c1)CCN2Cc1ccc(F)cc1	inactive	inactive	
CCCCCCS(=O)(=O)Nc1ccc2c(c1)CCN2Cc1ccc(F)cc1	inactive	inactive	
O=[N+]([O-])c1cc(Br)ccc1CN1CCc2cc(NS(=O)(=O)C3CCCCC3)ccc21	inactive	Active	
O=S(=O)(Nc1ccc2c(c1)CCN2CCc1ccc(F)cc1)C1CCCCC1	inactive	inactive	
CCCCCCC(=O)Nc1ccc2c(c1)CCC/C2=C/c1ccc(C(F)(F)F)cc1	inactive	inactive	

SMILES	Activity [1]	Activity [2]	also measured
CCCCCCC(=O)Nc1ccc2c(ccn2Cc2ccc(O)cc2)c1	inactive	inactive	
CC(C)CS(=O)(=O)Nc1ccc2c(c1)CCN2Cc1ccc(F)cc1	inactive	inactive	
COc1ccc(CN2c3ccc(NS(=O)(=O)C4CCCCC4)cc3CC2C)cc1 (racemic)	inactive	inactive	
O=S(=O)(Nc1ccc2c(c1)CCN2Cc1ccc(F)cc1F)C1CCCCC1	inactive	Active	Drug degradation [5]: > 99%; Drug degradation [6]: 33.5%; Drug degradation [7]: 81.7%
O=S(=O)(Nc1ccc2c(ccn2Cc2ccc(F)cc2)c1)C1CCCCC1	inactive	Active	Drug degradation [5]: 23.1%; Drug degradation [6]: 6.46%; Drug degradation [7]: 15.8%
CCOC(=O)Nc1ccc(NCc2ccc(F)cc2)nc1N	Active	Active	
CC(C)(C)CNC(=N)Nc1ccc2c(c1)CCN2Cc1ccc(F)cc1	inactive	inactive	
O=S(=O)(Nc1ccc2c(c1)CCN2Cc1ccc(F)cc1)c1ccccc1	inactive	inactive	
O=S(=O)(Nc1ccc2c(c1)CCN2Cc1ccc(C(F)(F)F)cc1C(F)(F)F)C1CCCCC1	inactive	inactive	
O=C(c1ccc(F)cc1)N1CCc2cc(NS(=O)(=O)C3CCCCC3)ccc21	inactive	inactive	
COc1ccc(CN2CCc3cc(NS(=O)(=O)C4CCCCC4)ccc32)cc1	inactive	Active	Drug degradation [5]: > 99%; Drug degradation [6]: 37.5%; Drug degradation [7]: 84.7%
CC1(C)[C@@H]2CC[C@@]1(CS(=O)(=O)Nc1ccc3c(c1)CCN3Cc1ccc(F)cc1)C(=O)C2	inactive	inactive	
CC1CC(C)CN(S(=O)(=O)Nc2ccc3c(c2)CCN3Cc2ccc(F)cc2)C1 (stereo unspecified)	inactive	inactive	
CC(C)(C)CNC(=O)Nc1ccc2c(c1)CCN2Cc1ccc(F)cc1	inactive	inactive	
O=S(=O)(Nc1ccc2c(c1)CCN2Cc1ccc(C(F)(F)F)cc1)C1CCCCC1	inactive	inactive	
CCCCCCC(=O)Nc1ccc2c(c1)CCC/C2=C\c1ccc(C(F)(F)F)cc1	inactive	inactive	
COc1ccc(Cn2ccc3cc(NS(=O)(=O)C4CCCCC4)ccc32)cc1	inactive	inactive	
CCCCCCC(=O)Nc1ccc2c(ccn2Cc2ccc(OCOC)cc2)c1	inactive	inactive	
O=C(CC1CCCCC1)Nc1ccc2c(c1)CCN2Cc1ccc(F)cc1	inactive	inactive	
O=C(Cc1ccc(Cl)cc1)N1CCc2cc(NS(=O)(=O)C3CCCCC3)ccc21	inactive	inactive	
